Test system: HEK-293T
Assay: Multiplex assay against HEK293T
Assay type: toxicity, cell-based
Details: human
Method in brief: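 Compound was added to live cells that had been stained at seeding with Hoechst33342, BioTracker Green Microtubule Cytoskeleton Dye, MitoTracker Red and Annexin V Alexa Fluor 680, and imaging followed on a CQ1 microscope at 37°C and 5% CO2. CellPathfinder machine-learning gating divided cells into Hoechst high-intensity objects or normal cells, normal cells into healthy, pyknosed or fragmented nuclei, and pyknosed cells into mitotic or apoptotic. Tubulin, mitochondrial-mass and membrane-permeability phenotypes are per cents of healthy-nucleus cells.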

[1] = 12 h, 1 µM, compound concentration 1 uM, replicate 1
[2] = 12 h, 1 µM, compound concentration 1 uM, replicate 2
[3] = 12 h, 10 µM, compound concentration 10 uM, replicate 1
[4] = 12 h, 10 µM, compound concentration 10 uM, replicate 2
[5] = 24 h, 1 µM, compound concentration 1 uM, replicate 1
[6] = 24 h, 1 µM, compound concentration 1 uM, replicate 2
[7] = 24 h, 10 µM, compound concentration 10 uM, replicate 1
[8] = 24 h, 10 µM, compound concentration 10 uM, replicate 2
[9] = 48 h, 1 µM, compound concentration 1 uM, replicate 1
[10] = 48 h, 1 µM, compound concentration 1 uM, replicate 2
[11] = 48 h, 10 µM, compound concentration 10 uM, replicate 1
[12] = 48 h, 10 µM, compound concentration 10 uM, replicate 2

SMILES: N#Cc1c(Oc2cccc(OS(=O)(=O)CCCC(F)(F)F)c2)cccc1C(F)(F)F
- Population Apoptotic (%) [1]: 35%
- Population Fragmented Nuclei (%) [1]: 4%
- Population Healthy Nuclei (%) [1]: 86%
- Population Hoechst High Intensity Objects (%) [1]: 5%
- Population Membrane Permeable-Phenotype (%) [1]: 0%
- Population Mitochondria Different-Phenotype (%) [1]: 46%
- Population Mitotic Cells (%) [1]: 65%
- Population Normal (%) [1]: 94%
- Population Pyknosed Nuclei (%) [1]: 8%
- Population Tubulin-Different-Phenotype (%) [1]: 38%
- Total Cell Count [1]: 490
- Population Apoptotic (%) [2]: 63%
- Population Fragmented Nuclei (%) [2]: 6%
- Population Healthy Nuclei (%) [2]: 75%
- Population Hoechst High Intensity Objects (%) [2]: 11%
- Population Mitochondria Different-Phenotype (%) [2]: 60%
- Population Mitotic Cells (%) [2]: 36%
- Population Normal (%) [2]: 88%
- Population Pyknosed Nuclei (%) [2]: 17%
- Population Tubulin-Different-Phenotype (%) [2]: 28%
- Total Cell Count [2]: 349
- Population Apoptotic (%) [3]: 42%
- Population Fragmented Nuclei (%) [3]: 8%
- Population Healthy Nuclei (%) [3]: 65%
- Population Hoechst High Intensity Objects (%) [3]: 10%
- Population Membrane Permeable-Phenotype (%) [3]: 0%
- Population Mitochondria Different-Phenotype (%) [3]: 74%
- Population Mitotic Cells (%) [3]: 57%
- Population Normal (%) [3]: 89%
- Population Pyknosed Nuclei (%) [3]: 25%
- Population Tubulin-Different-Phenotype (%) [3]: 65%
- Total Cell Count [3]: 290
- Population Apoptotic (%) [4]: 44%
- Population Fragmented Nuclei (%) [4]: 6%
- Population Healthy Nuclei (%) [4]: 64%
- Population Hoechst High Intensity Objects (%) [4]: 40%
- Population Mitochondria Different-Phenotype (%) [4]: 81%
- Population Mitotic Cells (%) [4]: 55%
- Population Normal (%) [4]: 59%
- Population Pyknosed Nuclei (%) [4]: 28%
- Population Tubulin-Different-Phenotype (%) [4]: 58%
- Total Cell Count [4]: 318
- Population Apoptotic (%) [5]: 28%
- Population Fragmented Nuclei (%) [5]: 10%
- Population Healthy Nuclei (%) [5]: 77%
- Population Hoechst High Intensity Objects (%) [5]: 3%
- Population Membrane Permeable-Phenotype (%) [5]: 0%
- Population Mitochondria Different-Phenotype (%) [5]: 34%
- Population Mitotic Cells (%) [5]: 71%
- Population Normal (%) [5]: 96%
- Population Pyknosed Nuclei (%) [5]: 12%
- Population Tubulin-Different-Phenotype (%) [5]: 26%
- Total Cell Count [5]: 654
- Population Apoptotic (%) [6]: 60%
- Population Fragmented Nuclei (%) [6]: 8%
- Population Healthy Nuclei (%) [6]: 81%
- Population Hoechst High Intensity Objects (%) [6]: 9%
- Population Mitochondria Different-Phenotype (%) [6]: 48%
- Population Mitotic Cells (%) [6]: 40%
- Population Normal (%) [6]: 90%
- Population Pyknosed Nuclei (%) [6]: 9%
- Population Tubulin-Different-Phenotype (%) [6]: 20%
- Total Cell Count [6]: 412
- Population Apoptotic (%) [7]: 43%
- Population Fragmented Nuclei (%) [7]: 9%
- Population Healthy Nuclei (%) [7]: 77%
- Population Hoechst High Intensity Objects (%) [7]: 13%
- Population Membrane Permeable-Phenotype (%) [7]: 0%
- Population Mitochondria Different-Phenotype (%) [7]: 66%
- Population Mitotic Cells (%) [7]: 56%
- Population Normal (%) [7]: 86%
- Population Pyknosed Nuclei (%) [7]: 13%
- Population Tubulin-Different-Phenotype (%) [7]: 56%
- Total Cell Count [7]: 338
- Population Apoptotic (%) [8]: 45%
- Population Fragmented Nuclei (%) [8]: 10%
- Population Healthy Nuclei (%) [8]: 61%
- Population Hoechst High Intensity Objects (%) [8]: 47%
- Population Mitochondria Different-Phenotype (%) [8]: 68%
- Population Mitotic Cells (%) [8]: 54%
- Population Normal (%) [8]: 52%
- Population Pyknosed Nuclei (%) [8]: 27%
- Population Tubulin-Different-Phenotype (%) [8]: 41%
- Total Cell Count [8]: 312
- Population Apoptotic (%) [9]: 20%
- Population Fragmented Nuclei (%) [9]: 13%
- Population Healthy Nuclei (%) [9]: 81%
- Population Hoechst High Intensity Objects (%) [9]: 1%
- Population Membrane Permeable-Phenotype (%) [9]: 1%
- Population Mitochondria Different-Phenotype (%) [9]: 21%
- Population Mitotic Cells (%) [9]: 79%
- Population Normal (%) [9]: 98%
- Population Pyknosed Nuclei (%) [9]: 5%
- Population Tubulin-Different-Phenotype (%) [9]: 15%
- Total Cell Count [9]: 986
- Population Apoptotic (%) [10]: 56%
- Population Fragmented Nuclei (%) [10]: 12%
- Population Healthy Nuclei (%) [10]: 82%
- Population Hoechst High Intensity Objects (%) [10]: 5%
- Population Membrane Permeable-Phenotype (%) [10]: 0%
- Population Mitochondria Different-Phenotype (%) [10]: 23%
- Population Mitotic Cells (%) [10]: 43%
- Population Normal (%) [10]: 94%
- Population Tubulin-Different-Phenotype (%) [10]: 13%
- Total Cell Count [10]: 568
- Population Apoptotic (%) [11]: 44%
- Population Fragmented Nuclei (%) [11]: 11%
- Population Healthy Nuclei (%) [11]: 78%
- Population Hoechst High Intensity Objects (%) [11]: 5%
- Population Membrane Permeable-Phenotype (%) [11]: 0%
- Population Mitochondria Different-Phenotype (%) [11]: 44%
- Population Mitotic Cells (%) [11]: 55%
- Population Normal (%) [11]: 94%
- Population Pyknosed Nuclei (%) [11]: 10%
- Population Tubulin-Different-Phenotype (%) [11]: 29%
- Total Cell Count [11]: 464
- Population Apoptotic (%) [12]: 58%
- Population Healthy Nuclei (%) [12]: 69%
- Population Hoechst High Intensity Objects (%) [12]: 24%
- Population Mitochondria Different-Phenotype (%) [12]: 47%
- Population Mitotic Cells (%) [12]: 41%
- Population Normal (%) [12]: 75%
- Population Pyknosed Nuclei (%) [12]: 18%
- Population Tubulin-Different-Phenotype (%) [12]: 23%
- Total Cell Count [12]: 363
